This is an account of results in ChEMBL document CHEMBL1135440, “(+)-Dinapsoline: an efficient synthesis and pharmacological profile of a novel dopamine agonist” (J Med Chem, 2002).

Assay [1] concerns Rattus norvegicus. The assay is described as follows: In vivo number of rotations at a dose of 0.2 mg/kg administered subcutaneously to Sprague-Dawley rats. It counts as functional. The note with it: route subcutaneous. In a few lines: (§1)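 Sprague-Dawley rats with unilateral 6-OHDA lesions of medial forebrain bundle, prescreened for rotation to amphetamine (5 mg/kg: 800 rotations/3 h) and apomorphine (0.2 mg/kg: 100 rotations/1 h). Subcutaneous dosing; rotations counted over 10 h, mean ± sem, n 5–10 per group. Each rat received four treatments, weekly, counterbalanced order.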

The subject of assay [2] is Rattus norvegicus. In words: In vivo number of rotations at a dose of 2 mg/kg administered subcutaneously to Sprague-Dawley rats. It counts as functional. The settings on record: route subcutaneous. The method in brief: as §1
Assay [3] can be described thus: In vitro intrinsic activity which is the ratio of the cyclase response of compound relative to that of dopamine. It counts as functional. In a few lines: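 cAMP accumulation in SK-N-MC cells (endogenous D1), varying compound concentrations with 1 mM IBMX, 10 min at 37 °C, cAMP by radioimmunoassay, nonlinear curve fitting. Intrinsic activity taken as ratio of compound maximal cyclase response to that of dopamine.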

Assay [4] concerns SK-N-MC. In words: In vitro adenylate cyclase response in neuroblastoma cell line. It counts as functional, cell-based. The note with it: Homo sapiens. The method in brief:
(§2)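 SK-N-MC human neuroblastoma cells with endogenous D1 receptor, seeded at 10⁵ cells/mL 1 day before assay (37 °C, 5% CO₂). Cells exposed to varying compound concentrations in assay buffer with 1 mM IBMX, 10 min at 37 °C; stopped with 0.1 N HCl; cAMP measured by radioimmunoassay; dose-response curves fitted by nonlinear regression.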

The subject of assay [5] is SK-N-MC. The assay is described as follows: In vitro adenylate cyclase response in neuroblastoma cell line SK-N-MC. It counts as functional, cell-based. The settings on record: Homo sapiens. In a few lines:
as §2

`Oc1ccc2c(c1O)Cc1cccc3c1[C@H]2CNC3`: the figures for the Rotations/10 h in the assay on Rattus norvegicus [1] and in the assay on Rattus norvegicus [2] were 4100 and 7000, respectively. Also, the Intrinsic activity in assay [3] was found to be 1. Also, in the assay with SK-N-MC [4], the response was half-maximal at 220 nM (EC50).
On to `Oc1ccc2c(c1O)Cc1cccc3c1C2CNC3` (racemic), for which the Rotations/10 h in the assay on Rattus norvegicus [1] came to 1900; in the assay on Rattus norvegicus [2], 4800. Also, in the assay with SK-N-MC [5], the EC50 stood at 190 nM. In addition, the Intrinsic activity in assay [3] came to 1.2.
Regarding `CCCc1cc2c(s1)CN[C@@H]1CCc3cc(O)c(O)cc3[C@@H]21` [A-86929], the Rotations/10 h in the assay on Rattus norvegicus [1] is 1100; with Rattus norvegicus [2], 4200.
With `Oc1ccc2c(c1O)Cc1cccc3c1[C@@H]2CNC3`, the figures for the Rotations/10 h in the assay with Rattus norvegicus [1] and with Rattus norvegicus [2] were 8 and 7, respectively. This compound had an EC50 with SK-N-MC [4] of over 10000 nM.
